The EternaBench riboswitch data

System: MS2 coat protein
Test: apparent Kd, MS2 coat protein; higher = weaker binding; RNA-MaP array; FMN 200 µM where present
Outline: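 Stalled E. coli RNA polymerase transcribed the designs on Illumina sequencing-chip clusters. SNAP-549-labelled MS2 coat protein was titrated from 0.7 or 1.5 nM, doubling to 3 µM, without and then with constant ligand, in 100 mM Tris-HCl pH 7.5, 80 mM KCl, 4 mM MgCl2, BSA, DTT, yeast tRNA and Tween-20. Per-cluster binding curves were fitted to green signal normalised to red-channel RNA signal and control-cluster median Fmax. The apparent Kd is the median of the filtered fits.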

[1] = designed as: ON switch for flavin mononucleotide, no ligand
[2] = ligand present: flavin mononucleotide, designed as: ON switch for flavin mononucleotide
[3] = designed as: OFF switch for flavin mononucleotide, no ligand
[4] = ligand present: flavin mononucleotide, designed as: OFF switch for flavin mononucleotide

AGUGUCAUCGAGAAGGCCUUAGGAACAUGAGGAUCACCCAUGUAACAUGGGAGGAUAUCGAUGAUACAGCUACGUUUCGUAGCA
apparent Kd [1]: 6.51 nM | apparent Kd [2]: 4.85 nM

GACAACAGAGGAUAUGCAUUGAGAUAGUUAUGAAGGUUGUUACAUGAGGAUCACCCAUGUAGAAGGCUGUCGUU
apparent Kd [3]: 18.3 nM | apparent Kd [4]: 24.3 nM

UGUCGGAGCAGAGGAUAUUACAUGAGGAUCACCCAUGUAUGAACCAAUAGCUGAAAACAGCAAUGUAAGAAGGCUGCUCCGACA
apparent Kd [3]: 11.5 nM | apparent Kd [4]: 176 nM

CAAUUACAUGAGGAUCACCCAUGUCAGGAUAUGCGAAUUACCAGAUGAAACUUAAUAAGCAGAAGGGACUACAA
apparent Kd [3]: 36.3 nM | apparent Kd [4]: 49.6 nM

AGAACACAUGAGGAUCACCCAUGUGAGGAUAUCGAUGUCCCAGGGCGGGUGCGGGACUCGAGAAGGCACUUGGA
apparent Kd [3]: 41.9 nM | apparent Kd [4]: 88 nM

UGUGCGUUGAUCUUCGAUCGGUGUACAUGAGGAUCACCCAUGUAGGAUAUUCAAAGACGCAGAUAGGAGAAGGACAUUGGUUUU
apparent Kd [3]: 16.8 nM | apparent Kd [4]: 20 nM

UCUUUAUUUGUGAGGAUAUCGAUAAAAUGGAUUGUCGAGAAGGCACAUGAGGAUCACCCAUGUAUUGAACAGCA
apparent Kd [3]: 59.2 nM | apparent Kd [4]: 212 nM

GGACAGUAAGGAUAUUGAGUCGGACAACGCCGACAGCUAGUCGAGAAGGUACAUGAGGAUCACCCAUGUCAAGU
apparent Kd [3]: 19.8 nM | apparent Kd [4]: 18 nM

UGUGCGUAUGUGAGGAUAUGCUGGUCCUUGGAUCGGCAGAAGGCACAUGAGGAUCACCCAUGUGGUGUCGUUCC
apparent Kd [3]: 144 nM | apparent Kd [4]: 57.8 nM

CAGUACUGAGGAUAUACAUGAGGAUCACCCAUGUGCUUUAGCUAGGAUACUAGCAUUAGUAGAAGGCAGUACUG
apparent Kd [3]: 12.3 nM | apparent Kd [4]: 21.5 nM

CAUACAGUAGUUAGGAUAUUGCAACGUACACGGAACGAGAAGGGACAUGAGGAUCACCCAUGUAGAUUGUAAAG
apparent Kd [3]: 21.8 nM | apparent Kd [4]: 21.1 nM

GUUCUUCCUGUAAGGAUAUCCAUGUAUCAAUGUAUGGAGAAGGUACAUGAGGAUCACCCAUGUCACCCGCGUUA
apparent Kd [3]: 16.6 nM | apparent Kd [4]: 39.8 nM

CUACCGCGUGUGAGGAUAUUAUCACGUUACGGCGCUAAGAAGGUACAUGAGGAUCACCCAUGUCUCAACGGGUG
apparent Kd [3]: 447 nM | apparent Kd [4]: 546 nM

AGUGUGUUAGGAUAUCGGAUAUGCUGGAGGAGGUGGAUUUACGAGAAGGAACAUGAGGAUCACCCAUGUAGGAG
apparent Kd [3]: 37.1 nM | apparent Kd [4]: 35.6 nM

UUGAUUAUACAAGGAUAUCUAUUGUAAUUGAGACUUACAUGAGGAUCACCCAUGUUAAUAUUUUUAGAGAAGGUGUAUUUUCAG
apparent Kd [1]: 32.3 nM | apparent Kd [2]: 22.9 nM

ACCAAUGCAGGAUAUACAUGAGGAUCACCCAUGUAUAACCUACAUAGAUGAUCAUCAUGUAGAAGGGCAUUGGA
apparent Kd [3]: 12.5 nM | apparent Kd [4]: 10.1 nM

ACAAAUGGAGGAUAUACAUGAGGAUCACCCAUGUUUAUCCUACAUAUGUGAUCCUCAUGUAGAAGGCCAUAUGA
apparent Kd [3]: 11 nM | apparent Kd [4]: 10.6 nM

UCAUAAUAGAUCCUAUUUAUCUACAUGAGGAUCACCCAUGUGCAGGAUAUGCUAAAAUUAAAAUAGCAGAAGGGCAAUAUCAGC
apparent Kd [3]: 109 nM | apparent Kd [4]: 365 nM

GUACCAUAUGAGAAGGCGAUCAUGAAACAUGAUCGAGGAUAUCAUGAAAACAUGAGGAUCACCCAUGUAUGGGUAUUAAGGUAC
apparent Kd [1]: 61.4 nM | apparent Kd [2]: 23.7 nM

CUAGCAACAUGAGGAUCACCCAUGUAGGAUAUCGCUAUUGUAAUCAUGAAACAUGAUUACAAUAGCGAGAAGGACAUAUGCUAG
apparent Kd [3]: 6.44 nM | apparent Kd [4]: 9.28 nM

AAUUAGGUCACAGGAUAUACUACAUCCAAUGCUGUAGAAGGGUGACACAUUCUGUGCAGACAUGAGGAUCACCCAUGUAACCAC
apparent Kd [1]: 27.9 nM | apparent Kd [2]: 12.8 nM

UGUCGGAGCAGAGGAUAUUACAUGAGGAUCACCCAUGUAUGAACCAAUAGCUGGUAACAGCAAUGUAAGAAGGCUGCUCCGACA
apparent Kd [3]: 14.1 nM | apparent Kd [4]: 176 nM

AGCUAUUAAUCAGGAUAUAGGGACAUGAGGAUCACCCAUGUGUACAUGAUAAAAUGUGAUCACGUCUAGAAGGGAUUACUAACA
apparent Kd [1]: 77 nM | apparent Kd [2]: 79.8 nM

AUAUAACAUGAGGAUCACCCAUGUCACUAAAGUCGAGGAUAUGGGCAGGUUAUAUCCGAACCAGAAGGCGAAUUAU
apparent Kd [1]: 220 nM | apparent Kd [2]: 29.2 nM

GAGCGAAAGCUCAAUGUCGAUAGCAGAAGGACAUCCUUCAACAUGAAAACAUGAGGAUCACCCAUGUAGGAUAUGCUAUCGACU
apparent Kd [3]: 5.32 nM | apparent Kd [4]: 5.84 nM

UUGUUGUGUGGAGGAUAUGCACUAACUGUUAGCGCAGAAGGCCACAUGAGGAUCACCCAUGUCCGGGUUACUGCCUAAGGAGUG
apparent Kd [3]: 71.9 nM | apparent Kd [4]: 230 nM

CAGUACUGAGGAUAUACAUGAGGAUCACCCAUGUGCUCUAGCUAGGAUACUAGCAUUAGUAGAAGGCAGUACUG
apparent Kd [3]: 15 nM | apparent Kd [4]: 136 nM

AUCAUCUUAUCAGGAUAUGCGAGUCGACGAAAGUAGACAAUCUUGAUAACAUGAGGAUCACCCAUGUAGAAGGGAUGAGAUGAU
apparent Kd [3]: 48.1 nM | apparent Kd [4]: 51.7 nM

GUAGUGUAUGUAGGAUAUGCGAAGCAAAGCUUCGCAGAAGGACAUGAGGAUCACCCAUGUAUUGCAGCCUGCAAUCAGGCUGCU
apparent Kd [3]: 42.2 nM | apparent Kd [4]: 184 nM

UAAUAAAACGAUCGGCGAUCCAUACAUGAGGAUCACCCAUGUAGAAGGGACUCUACAAAGUAGAGUCAGGAUAUACAAGAUCGA
apparent Kd [3]: 10 nM | apparent Kd [4]: 124 nM

UUUGGGAACUCUAUGGGCCGCUACAUGAGGAUCACCCAUGUGCAGGAUAUAGGCGUUACUACCACCUAGAAGGGCACAGAAUGA
apparent Kd [3]: 32.5 nM | apparent Kd [4]: 47.6 nM

CGAUGACUGGUGAGGAUAUCGUGUUCGAAAGAACGUGAGAAGGCACAUGAGGAUCACCCAUGUGAUCCUCAUCG
apparent Kd [3]: 29.8 nM | apparent Kd [4]: 206 nM

UUAAUGUGAGGAUAUCAGGUGUGCUAGAGUACUGGUACAUCUGAGAAGGCACAUGAGGAUCACCCAUGUUCUUC
apparent Kd [3]: 36.9 nM | apparent Kd [4]: 110 nM

GACUUCCGAGGAUAUACAUGAGGAUCACCCAUGUGCUUCAGCAUUUUUUGAUGCAUGGGUAGAAGGCGGUAGUU
apparent Kd [3]: 261 nM | apparent Kd [4]: 281 nM

AGAGACUUGGGAGGAUAUGCCUGAUGGACACGGGCAGAAGGCCCAAACAUGAGGAUCACCCAUGUAUCUAAGCCCUGGAAGGGC
apparent Kd [1]: 310 nM | apparent Kd [2]: 20.6 nM

CCGGAAAGGAAGGAUAUGCUAGACGAAAGUCUAGCAGAAGGUCCUACAUGAGGAUCACCCAUGUGUCCUACCGG
apparent Kd [3]: 47.2 nM | apparent Kd [4]: 60.5 nM

UCCUUACUGGUCAGGAUAUACAGUCGCGGGUGGGUGUAGAAGGGACAUGAGGAUCACCCAUGUACGUUGCAGCC
apparent Kd [3]: 40.6 nM | apparent Kd [4]: 40.9 nM
